According to ChEMBL document CHEMBL1140237, “6-(2-Phenylethyl)nicotine: a novel nicotinic cholinergic receptor ligand” (Bioorg Med Chem Lett, 2005):
Calls of active or inactive are those of the source. No cut-off for these calls is given here.

Experiments:
[1] = biological target: T1, Neuronal acetylcholine receptor; alpha4/beta2 (Rattus norvegicus, UniProt P09483+P12390); test: Inhibition of [3H](-)-nicotine binding to rat brain (minus cerebellum) Nicotinic acetylcholine receptor alpha4-beta2; format: tissue-based
T1 sequence (P09483 whole entry): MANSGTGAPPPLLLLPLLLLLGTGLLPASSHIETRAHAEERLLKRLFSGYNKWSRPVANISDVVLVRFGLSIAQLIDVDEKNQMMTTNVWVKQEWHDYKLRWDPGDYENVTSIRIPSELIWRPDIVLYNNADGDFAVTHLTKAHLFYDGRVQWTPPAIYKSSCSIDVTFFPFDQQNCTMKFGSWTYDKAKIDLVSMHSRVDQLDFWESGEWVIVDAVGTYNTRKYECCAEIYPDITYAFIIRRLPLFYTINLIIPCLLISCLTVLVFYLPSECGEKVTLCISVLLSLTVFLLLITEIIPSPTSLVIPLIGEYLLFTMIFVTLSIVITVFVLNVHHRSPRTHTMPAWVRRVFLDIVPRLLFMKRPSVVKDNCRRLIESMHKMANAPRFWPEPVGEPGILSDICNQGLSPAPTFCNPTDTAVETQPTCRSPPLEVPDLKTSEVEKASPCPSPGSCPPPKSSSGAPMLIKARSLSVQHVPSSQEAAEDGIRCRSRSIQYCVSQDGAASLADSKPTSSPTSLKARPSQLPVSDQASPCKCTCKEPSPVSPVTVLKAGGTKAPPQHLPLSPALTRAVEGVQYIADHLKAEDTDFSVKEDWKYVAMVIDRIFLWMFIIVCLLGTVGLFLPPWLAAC
T1 sequence (P12390 whole entry): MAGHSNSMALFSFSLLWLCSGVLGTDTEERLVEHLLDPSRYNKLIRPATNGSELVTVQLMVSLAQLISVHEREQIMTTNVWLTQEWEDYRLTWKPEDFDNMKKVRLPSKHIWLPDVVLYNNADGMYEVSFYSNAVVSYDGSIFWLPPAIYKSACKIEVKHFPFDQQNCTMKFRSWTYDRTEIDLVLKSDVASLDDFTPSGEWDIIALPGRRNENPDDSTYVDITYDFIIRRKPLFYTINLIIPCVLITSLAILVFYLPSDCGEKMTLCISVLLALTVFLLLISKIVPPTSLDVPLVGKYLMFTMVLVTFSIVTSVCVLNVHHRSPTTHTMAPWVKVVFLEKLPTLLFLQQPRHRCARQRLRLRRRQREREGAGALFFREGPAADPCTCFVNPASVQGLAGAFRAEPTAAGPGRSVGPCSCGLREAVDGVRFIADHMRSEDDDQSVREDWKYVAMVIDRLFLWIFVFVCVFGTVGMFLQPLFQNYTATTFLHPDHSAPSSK
Method in brief: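 Rat brain homogenate with cerebellum removed, labelled with [3H](-)nicotine. IC50 taken from a plot of log concentration against percent displacement, then converted to Ki. At least triplicate.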

[2] = biological target: Neuronal acetylcholine receptor; alpha3/beta2 (Rattus norvegicus, UniProt P04757+P12390); test: Binding affinity for rat Nicotinic acetylcholine receptor alpha3-beta2; format: protein-complex assay
Neuronal acetylcholine receptor; alpha3/beta2, sequence (P04757 whole entry): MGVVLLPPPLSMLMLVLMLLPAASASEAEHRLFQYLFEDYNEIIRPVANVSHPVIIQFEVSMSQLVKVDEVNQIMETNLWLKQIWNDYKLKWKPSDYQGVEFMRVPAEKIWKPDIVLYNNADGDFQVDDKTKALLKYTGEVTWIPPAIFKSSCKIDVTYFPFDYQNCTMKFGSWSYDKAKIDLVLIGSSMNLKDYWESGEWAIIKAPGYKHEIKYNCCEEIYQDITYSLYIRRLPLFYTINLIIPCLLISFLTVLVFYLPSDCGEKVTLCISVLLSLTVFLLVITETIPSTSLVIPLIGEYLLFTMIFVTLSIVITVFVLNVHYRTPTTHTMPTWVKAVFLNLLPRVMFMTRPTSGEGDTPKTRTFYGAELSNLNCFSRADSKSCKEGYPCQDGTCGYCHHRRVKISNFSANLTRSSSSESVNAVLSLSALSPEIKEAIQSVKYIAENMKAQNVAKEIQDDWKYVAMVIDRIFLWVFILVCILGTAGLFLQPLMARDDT
Neuronal acetylcholine receptor; alpha3/beta2, sequence (P12390 whole entry): as the sequence (P12390 whole entry) above
Method in brief: (§1)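 Binding run by the NIMH Psychoactive Drug Screening Program under standard protocols, using cloned rat receptor preparations.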

Mus musculus [3] = test: Nicotine-like action of the compound tested in mouse in hypothermia assay at 15 mg/kg sc dose; NA = Not active; format: functional, organism-based; design: dose 15 mg/kg
Method in brief: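 Male ICR mice (20–25 g), at least six per dose, given compound or saline sc. Rectal temperature read by thermistor probe inserted 24 mm, just before and 30 min after injection.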

[4] = biological target: Neuronal acetylcholine receptor; alpha2/beta4 (Rattus norvegicus, UniProt P12389+P12392); test: Binding affinity for rat Nicotinic acetylcholine receptor alpha2-beta4; format: protein-complex assay; method in brief: as §1
Neuronal acetylcholine receptor; alpha2/beta4, sequence (P12389 whole entry): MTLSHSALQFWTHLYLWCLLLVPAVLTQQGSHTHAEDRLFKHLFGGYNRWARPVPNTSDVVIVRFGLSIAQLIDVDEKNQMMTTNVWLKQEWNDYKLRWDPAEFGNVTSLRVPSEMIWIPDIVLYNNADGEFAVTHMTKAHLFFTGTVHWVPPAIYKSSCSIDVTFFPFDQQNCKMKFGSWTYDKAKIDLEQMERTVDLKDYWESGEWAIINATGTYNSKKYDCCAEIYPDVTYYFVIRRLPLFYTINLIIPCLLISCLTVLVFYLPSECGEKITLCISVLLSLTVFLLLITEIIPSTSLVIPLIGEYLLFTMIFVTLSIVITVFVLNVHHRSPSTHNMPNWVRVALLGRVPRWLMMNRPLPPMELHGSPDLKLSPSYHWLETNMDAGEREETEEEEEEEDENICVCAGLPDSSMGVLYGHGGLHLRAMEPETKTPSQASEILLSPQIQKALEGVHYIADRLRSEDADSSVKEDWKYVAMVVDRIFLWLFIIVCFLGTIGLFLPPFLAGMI
Neuronal acetylcholine receptor; alpha2/beta4, sequence (P12392 whole entry): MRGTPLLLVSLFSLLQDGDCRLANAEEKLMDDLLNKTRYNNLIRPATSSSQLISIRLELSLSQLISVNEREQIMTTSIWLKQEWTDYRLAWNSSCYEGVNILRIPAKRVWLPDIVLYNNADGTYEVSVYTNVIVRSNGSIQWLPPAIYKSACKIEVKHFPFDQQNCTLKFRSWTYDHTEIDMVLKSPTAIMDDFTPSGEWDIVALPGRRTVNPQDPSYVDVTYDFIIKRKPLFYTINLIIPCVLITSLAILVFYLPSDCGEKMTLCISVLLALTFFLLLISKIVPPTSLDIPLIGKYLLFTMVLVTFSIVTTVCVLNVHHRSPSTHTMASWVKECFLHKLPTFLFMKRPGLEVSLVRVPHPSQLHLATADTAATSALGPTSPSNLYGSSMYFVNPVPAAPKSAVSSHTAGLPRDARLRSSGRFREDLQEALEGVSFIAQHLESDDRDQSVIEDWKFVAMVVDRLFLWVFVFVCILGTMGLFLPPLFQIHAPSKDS

[5] = biological target: Neuronal acetylcholine receptor; alpha3/beta4 (Rattus norvegicus, UniProt P04757+P12392); test: Binding affinity for rat Nicotinic acetylcholine receptor alpha3-beta4; format: protein-complex assay; method in brief: as §1
Neuronal acetylcholine receptor; alpha3/beta4, sequence (P04757 whole entry): as the sequence (P04757 whole entry) above
Neuronal acetylcholine receptor; alpha3/beta4, sequence (P12392 whole entry): as the sequence (P12392 whole entry) above

Mus musculus [6] = test: Nicotine-like action of the compound tested in mouse in spontaneous activity assay at 15 mg/kg sc dose; NA = Not active; format: functional, organism-based; design: dose 15 mg/kg
Method in brief: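 Male ICR mice (20–25 g), at least six per dose, given compound or 0.9% saline sc. Placed in individual photocell activity cages 5 min after injection. Beam interruptions counted over the next 10 min.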

[7] = biological target: T1, Neuronal acetylcholine receptor; alpha4/beta2; test: Inhibition of [3H]epibatidine binding to rat Nicotinic acetylcholine receptor alpha4-beta2; format: protein-complex assay
[8] = biological target: Neuronal acetylcholine receptor; alpha2/beta2 (Rattus norvegicus, UniProt P12389+P12390); test: Binding affinity for rat Nicotinic acetylcholine receptor alpha2-beta2; format: protein-complex assay; method in brief: as §1
Neuronal acetylcholine receptor; alpha2/beta2, sequence (P12389 whole entry): as the sequence (P12389 whole entry) above
Neuronal acetylcholine receptor; alpha2/beta2, sequence (P12390 whole entry): as the sequence (P12390 whole entry) above

[9] = biological target: Neuronal acetylcholine receptor; alpha4/beta4 (Rattus norvegicus, UniProt P09483+P12392); test: Binding affinity for rat Nicotinic acetylcholine receptor alpha4-beta4; format: protein-complex assay; method in brief: as §1
Neuronal acetylcholine receptor; alpha4/beta4, sequence (P09483 whole entry): as the sequence (P09483 whole entry) above
Neuronal acetylcholine receptor; alpha4/beta4, sequence (P12392 whole entry): as the sequence (P12392 whole entry) above

Mus musculus [10] = test: Percent of maximal possible antinociceptive effect at 15 mg/kg dose; failed to produce effect; format: functional

Row | Structure (SMILES) | Ki [1] [µM] | also measured
1 | CCCc1ccc(C2CCCN2C)cn1 (stereo not given) | 0.017 | –
2 | CCN(C)CCc1ccc(CCc2ccccc2)nc1 | > 10 | –
3 | CN1CCCC1c1ccc(CCc2ccccc2)nc1 (stereo not given) | 0.015 | Ki [2]: 2 µM; Activity (Mus musculus [3]): inactive; Ki [4]: 1.2 µM; Ki [5]: 4.6 µM; Activity (Mus musculus [6]): inactive; Ki [7]: 0.2 µM; Ki [8]: 0.49 µM; Ki [9]: 0.4 µM; MPE (Mus musculus [10]): 2%
4 | CN1CCCC1c1ccc(CCCc2ccccc2)nc1 (single isomer, unassigned; (+)) | > 10 | –
5 | CN1CCCC1c1ccc(CCCc2ccccc2)nc1 (single isomer, unassigned; (-)) | 0.072 | –
6 | CCc1ccc(C2CCCN2C)cn1 (stereo not given) | 0.0056 | –
7 | CN1CCCC1c1ccc(CC(O)c2ccccc2)nc1 (stereo not given) | 0.275 | –
8 | CN1CCCC1c1ccc(/C=C/c2ccccc2)nc1 (stereo not given) | 0.35 | –
9 | COc1ccc(CCc2ccc(C3CCCN3C)cn2)cc1 (stereo not given) | 0.01 | –
10 | CN1CCCC1c1ccc(C(=O)O)nc1 (stereo not given) | > 10 | –
11 | CN1CCCC1c1ccc(CCc2ccc(Cl)cc2)nc1 (stereo not given) | 0.04 | –
